Data set [1] is described as follows: Induction of locomotor activity in C57BL/6J mouse assessed as increase in traveled distance every 10 mins at 3 and 10 mg/kg, ip. The conditions noted are these: in vivo. In kind it is organism-based.
Another data set deals with T1, D(4) dopamine receptor (Homo sapiens, UniProt P21917).
T1 sequence (P21917 whole entry): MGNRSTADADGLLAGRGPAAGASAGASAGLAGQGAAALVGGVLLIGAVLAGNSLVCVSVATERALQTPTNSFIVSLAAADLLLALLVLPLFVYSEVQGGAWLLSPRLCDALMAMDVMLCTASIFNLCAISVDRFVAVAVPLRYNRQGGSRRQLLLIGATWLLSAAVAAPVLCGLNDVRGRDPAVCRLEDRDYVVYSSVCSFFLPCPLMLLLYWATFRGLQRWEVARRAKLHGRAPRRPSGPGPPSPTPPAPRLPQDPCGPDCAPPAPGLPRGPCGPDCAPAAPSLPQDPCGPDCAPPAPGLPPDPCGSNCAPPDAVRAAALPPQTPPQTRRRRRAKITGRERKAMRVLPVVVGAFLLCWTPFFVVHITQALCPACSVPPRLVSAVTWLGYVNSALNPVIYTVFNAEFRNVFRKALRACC
In words: Displacement of [3H]N-methylspiperone from human D4R expressed in HEK293 cell membranes incubated for 1 hr by radioligand binding assay. Summed up:
(§1)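 Membranes from HEK293 cells stably expressing human D2R (20 µg protein) or D4R (30 µg protein). Buffer: EBSS with 0.2 mM sodium metabisulfite and 0.4 nM [3H]N-methylspiperone. Test compound at 11 half-log dilutions (100 µM–100 pM or 10 µM–10 pM) in 30% DMSO vehicle. Incubated 1 h at room temperature; nonspecific binding with 10 µM butaclamol.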
A general note: Displacement assays read how much labelled ligand stays bound in the presence of the test substance.

The target in the next data set is D(3) dopamine receptor (Homo sapiens, UniProt P35462). In words: Displacement of [3H]N-methylspiperone from human D3R expressed in HEK293 cell membranes incubated for 1 hr by radioligand binding assay.
Sequence of D(3) dopamine receptor (P35462 whole entry): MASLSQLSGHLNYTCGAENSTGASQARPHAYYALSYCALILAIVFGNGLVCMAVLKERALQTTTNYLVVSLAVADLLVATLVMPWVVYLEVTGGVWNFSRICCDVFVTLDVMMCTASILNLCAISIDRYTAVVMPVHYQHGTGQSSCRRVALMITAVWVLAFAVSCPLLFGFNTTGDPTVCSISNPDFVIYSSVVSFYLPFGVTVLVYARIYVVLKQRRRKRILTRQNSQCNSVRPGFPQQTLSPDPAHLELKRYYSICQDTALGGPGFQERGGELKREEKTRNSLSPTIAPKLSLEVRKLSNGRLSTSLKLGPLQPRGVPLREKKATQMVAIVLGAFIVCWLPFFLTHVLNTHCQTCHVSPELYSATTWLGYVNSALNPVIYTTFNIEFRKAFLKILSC
The target of data set [2] is T2, D(2) dopamine receptor (Homo sapiens, UniProt P14416). In words: Displacement of [3H]N-methylspiperone from human D2R expressed in HEK293 cell membranes incubated for 1 hr by radioligand binding assay. The essentials:
as §1

Data set [3] in a line: Induction of locomotor activity in C57BL/6J mouse assessed as increase in traveled distance every 10 mins at 10 mg/kg, ip. In kind it is organism-based. The settings on record: in vivo.
Data set [4] has as its target Sigma non-opioid intracellular receptor 1 (Cavia porcellus, UniProt Q60492). In words: Displacement of [3H](+)-pentazocine from sigma1 receptor in whole-guinea pig brain minus cerebellum homogenates incubated for 120 mins by radioligand binding assay. Summed up:
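Guinea pig whole-brain (minus cerebellum) membranes, 8.0 mg OWW per tube, in 50 mM Tris-HCl pH 8.0 with 3 nM [3H](+)-pentazocine. Incubated 120 min at room temperature. Nonspecific binding defined by haloperidol. Stopped by GF/B filtration and scintillation counting. IC50 from nonlinear regression, converted to Ki. At least three independent experiments, each in triplicate.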

The nature of data set [5]: Induction of locomotor activity in C57BL/6J mouse assessed as increase in traveled distance every 10 mins at 10 to 30 mg/kg, ip. In kind it is organism-based. The settings on record: in vivo.
Data set [6] has as its target T3, Sodium-dependent dopamine transporter (Homo sapiens, UniProt Q01959). In words: Inhibition of DAT (unknown origin) expressed in COS7 cells assessed as reduction in [3H]DA uptake incubated for 5 mins by beta-scintillation counting method. In kind it is cell-based, COS-7.
The target of data set [7] is T3, Sodium-dependent dopamine transporter. In words: Displacement of [3H]WIN35,428 from wild type human DAT expressed in COS7 cell membranes incubated for >90 mins by radioligand binding assay. The arrangement: species or system COS-7.
Data set [8] in a line: Displacement of [3H]WIN35,428 from human DAT Y156F mutant expressed in COS7 cell membranes incubated for >90 mins by radioligand binding assay. The conditions noted are these: cos-7.
Data set [9] deals with T2, D(2) dopamine receptor. In words: Antagonist activity at DRD2 (unknown origin) expressed in HEK293T cells transfected with Galphai1-RLuc8 and gamma2-GFP10 assessed as inhibition of quinpirole-induced Gi1 activation pre-incubated with quinpirole for 10 mins before compound incubation for 10 mins by BRET assay. In kind it is cell-based, HEK-293T. Summed up: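 HEK-293T cells co-transfected with Flag-tagged D2 receptor, RLuc8-fused Gαi1, GFP10-fused Gγ and untagged Gβ, using constant total plasmid DNA at various partner ratios. Cells preincubated 10 min with 1 µM quinpirole, then 10 min with test compound. Read-out: BRET as fluorescence at 535 nm after 5 µM coelenterazine 400a.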
For orientation: BRET reads energy transfer from a luciferase to a nearby fluorophore.

Data set [10] is described as follows: Stability in mouse liver microsomes assessed as half life at 10 uM in presence of NADPH regenerating system by LC/MS/MS method. The conditions noted are these: for half-life at 10 µM: liver microsomes. In kind it is ADME. The essentials: (§2)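 Mouse liver microsomes (0.5 mg/mL) in 100 mM potassium phosphate pH 7.4 with NADPH regenerating system. Compound at 10 µM final; testosterone as positive control. Parent compound loss followed over time by LC/MS/MS on a C18 column with formic acid/acetonitrile gradient.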
For orientation: Liver microsomes are vesicles of endoplasmic reticulum, rich in cytochrome P450 enzymes.

Data set [11] can be described thus: Stability in mouse liver microsomes assessed as compound remaining at 10 uM in absence of NADPH regenerating system measured after 60 mins by LC/MS/MS method. The settings on record: read-out: Stability. In kind it is ADME, microsome.
Data set [12] can be described thus: Stability in mouse liver microsomes assessed as compound remaining at 10 uM in presence of NADPH regenerating system measured up to 70 mins by LC/MS/MS method. In kind it is ADME. The conditions noted are these: read-out: Stability.
A short description of data set [13]: Stability in mouse liver microsomes assessed as compound remaining at 10 uM in presence of NADPH regenerating system measured at 60 mins by LC/MS/MS method. The conditions noted are these: read-out: Stability. In kind it is ADME. Summed up:
as §2

Bounds are passed on as bounds.

T3 sequence (Q01959 whole entry): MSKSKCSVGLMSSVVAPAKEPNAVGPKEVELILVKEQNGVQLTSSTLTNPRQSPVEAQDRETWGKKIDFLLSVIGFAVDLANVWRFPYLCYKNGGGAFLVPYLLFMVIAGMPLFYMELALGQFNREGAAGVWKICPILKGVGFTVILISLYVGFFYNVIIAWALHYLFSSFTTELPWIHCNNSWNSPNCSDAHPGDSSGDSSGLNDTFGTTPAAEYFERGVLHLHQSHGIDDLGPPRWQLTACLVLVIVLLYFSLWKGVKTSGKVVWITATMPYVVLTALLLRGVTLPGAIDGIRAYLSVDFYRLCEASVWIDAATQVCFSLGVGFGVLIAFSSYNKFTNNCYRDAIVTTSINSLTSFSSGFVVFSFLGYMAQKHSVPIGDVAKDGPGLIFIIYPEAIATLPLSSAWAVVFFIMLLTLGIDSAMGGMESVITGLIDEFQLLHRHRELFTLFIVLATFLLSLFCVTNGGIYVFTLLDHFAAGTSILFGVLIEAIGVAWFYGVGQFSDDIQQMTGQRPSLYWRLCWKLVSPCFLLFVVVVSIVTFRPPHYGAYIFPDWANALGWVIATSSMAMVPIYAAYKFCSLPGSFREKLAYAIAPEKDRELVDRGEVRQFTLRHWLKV
T2 sequence (P14416 whole entry): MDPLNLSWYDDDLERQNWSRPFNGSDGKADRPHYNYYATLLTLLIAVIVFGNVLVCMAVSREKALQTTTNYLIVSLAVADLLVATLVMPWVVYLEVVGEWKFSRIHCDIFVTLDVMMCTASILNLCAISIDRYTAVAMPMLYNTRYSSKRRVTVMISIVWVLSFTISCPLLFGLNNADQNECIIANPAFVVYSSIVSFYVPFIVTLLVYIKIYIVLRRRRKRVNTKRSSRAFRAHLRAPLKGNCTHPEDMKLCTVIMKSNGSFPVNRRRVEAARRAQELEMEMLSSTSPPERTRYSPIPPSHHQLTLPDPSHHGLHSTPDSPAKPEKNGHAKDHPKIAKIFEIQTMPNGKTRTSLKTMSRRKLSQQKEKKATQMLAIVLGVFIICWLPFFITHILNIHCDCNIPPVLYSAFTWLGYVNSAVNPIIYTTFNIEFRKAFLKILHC
Sequence of Sigma non-opioid intracellular receptor 1 (Q60492 whole entry): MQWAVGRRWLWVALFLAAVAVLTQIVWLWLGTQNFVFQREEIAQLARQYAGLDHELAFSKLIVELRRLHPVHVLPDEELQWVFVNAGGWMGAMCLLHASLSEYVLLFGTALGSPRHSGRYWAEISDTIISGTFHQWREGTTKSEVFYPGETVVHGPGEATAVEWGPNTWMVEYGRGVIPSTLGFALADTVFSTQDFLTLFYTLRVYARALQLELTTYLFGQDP

Regarding `COC(=O)[C@H]1[C@@H](OC(=O)c2ccccc2)C[C@@H]2CC[C@H]1N2C` [COCAINE], in [1], the Activity result is “Dose-dependent effect”.
By Ki is commonly meant the dissociation constant of the complex between target and ligand, obtained from inhibition or displacement. Take `NC(=O)C[S@@+]([O-])C(c1ccccc1)c1ccccc1` [ARMODAFINIL]: the Ki on D(4) dopamine receptor was over 100000 nM; on D(3) dopamine receptor, 39000 nM; at D(2) dopamine receptor [2], over 100000 nM; in data set [4], over 100000 nM. Also, the Activity entry in data set [3] is recorded as “Toxic”; in data set [5], “Dose-dependent effect”.
As a reminder, the IC50 is the concentration that inhibits the measured activity by half. By half-life is commonly meant how long it takes for the measured level to halve. Regarding `CC(O)CN1CCN(CCSC(c2ccc(F)cc2)c2ccc(F)cc2)CC1` (stereo not drawn), the Ki in data set [6] is 200 nM; at D(4) dopamine receptor, 6300 nM; in [7], 101 nM; in data set [8] it was 267 nM; at D(3) dopamine receptor, 424 nM; at D(2) dopamine receptor [2], 693 nM. Besides, at D(2) dopamine receptor [9], the IC50 is over 10000 nM. Also, the half-life at 10 µM in data set [10] worked out at 1 h. In data set [11], the remaining at 1 h, 10 µM is over 95%. Also, the remaining at 70 min, 10 µM in data set [12] is 50%.
Regarding `Fc1ccc(C(SCCNCCCc2ccccc2)c2ccc(F)cc2)cc1`, the Ki was determined as 28.1 nM on D(4) dopamine receptor, 65.9 nM on D(3) dopamine receptor, 228 nM at D(2) dopamine receptor [2] and 159 nM in [4]. Besides, the Activity result in data set [3] is on record as “Non-Toxic”.
`[O-][S+](CCN1CCN(CC(O)Cc2ccccc2)CC1)C(c1ccc(F)cc1)c1ccc(F)cc1` (stereo not drawn): the Ki in data set [6] was 12 nM; on D(4) dopamine receptor, 1750 nM; in [7], 6.5 nM; in data set [8] it was 97 nM; at D(3) dopamine receptor it was 652 nM; at D(2) dopamine receptor [2] it was 78.6 nM. Further, the remaining at 1 h, 10 µM in data set [13] is 4%; in data set [11], over 95%. For the same compound, at D(2) dopamine receptor [9], the IC50 was over 10000 nM. For the same compound, the Activity result is listed as “Non-Toxic” in data set [3] and “Dose-dependent effect” in data set [5]. In addition, the t1/2 in data set [10] (microsomes, 10 µM) is 0.217 h.
In the case of `CC(O)CN1CCN(CC[S+]([O-])C(c2ccc(F)cc2)c2ccc(F)cc2)CC1` (stereo not drawn), the Ki on D(4) dopamine receptor amounted to 3820 nM; in [7], 1200 nM; in data set [8], 9170 nM; on D(3) dopamine receptor, 480 nM; on D(2) dopamine receptor [2] it was 298 nM. Further, at D(2) dopamine receptor [9], the IC50 was over 10000 nM. The half-life at 10 µM in [10] is 1 h. In addition, the remaining at 1 h, 10 µM in data set [11] is over 95%. In addition, the remaining at 70 min, 10 µM in data set [12] turned out to be 50%.

(Values after ChEMBL document CHEMBL3862037 (J Med Chem, 2016).)
